Experimental data reported in ChEMBL document CHEMBL4814031, “In pursuit of a selective hepatocellular carcinoma therapeutic agent: Novel thalidomide derivatives with antiproliferative, antimigratory and STAT3 inhibitory properties” (Eur J Med Chem, 2021).
Each block holds one compound with its values, some of them ahead of it. Active and inactive are the calls of the source. The calls are words filed in the database; no cut-off is given here.

What was measured:
[1] = Antiproliferative activity against mouse BMOL-NT cells assessed as cell growth by measuring doubling time at 10 uM measured every 4 hrs for 3 days by IncuCyte zoom live cell analysis (reference value: 18 to 19 hrs); assay type: cell-based; conditions: 72 h, time 3 day
[2] = Antiproliferative activity against mouse BMOL-T cells assessed as cell growth by measuring doubling time at 10 uM measured every 4 hrs for 3 days by IncuCyte zoom live cell analysis (reference value: 14.3 to 15 hrs); assay type: functional; conditions: time 3 day
[3] = Antiproliferative activity against mouse BMOL-T cells assessed as change in doubling time at 10 uM measured every 4 hrs for 3 days by IncuCyte zoom live cell analysis relative to control; assay type: functional; conditions: time 3 day
BMOL-T [4] = experiment: (§1) Antiproliferative activity against mouse BMOL-T cells assessed as cell growth inhibition at 10 uM measured every 4 hrs for 3 days by IncuCyte zoom live cell analysis relative to control; assay type: functional; conditions: time 3.0 day
[5] = biological target: Signal transducer and activator of transcription 3 (Mus musculus) (UniProt P42227); experiment: Inhibition of STAT3 phosphorylation in mouse BMOL-T cells assessed as change in nuclear phosphorylated STAT3 level at 10 uM incubated for 6 hrs by immunofluorescence assay relative to control; assay type: subcellular; parameters: scale not given: the % may be the effect or the level left; conditions: Nucleus
Sequence of Signal transducer and activator of transcription 3 (Mus musculus) (P42227 whole entry): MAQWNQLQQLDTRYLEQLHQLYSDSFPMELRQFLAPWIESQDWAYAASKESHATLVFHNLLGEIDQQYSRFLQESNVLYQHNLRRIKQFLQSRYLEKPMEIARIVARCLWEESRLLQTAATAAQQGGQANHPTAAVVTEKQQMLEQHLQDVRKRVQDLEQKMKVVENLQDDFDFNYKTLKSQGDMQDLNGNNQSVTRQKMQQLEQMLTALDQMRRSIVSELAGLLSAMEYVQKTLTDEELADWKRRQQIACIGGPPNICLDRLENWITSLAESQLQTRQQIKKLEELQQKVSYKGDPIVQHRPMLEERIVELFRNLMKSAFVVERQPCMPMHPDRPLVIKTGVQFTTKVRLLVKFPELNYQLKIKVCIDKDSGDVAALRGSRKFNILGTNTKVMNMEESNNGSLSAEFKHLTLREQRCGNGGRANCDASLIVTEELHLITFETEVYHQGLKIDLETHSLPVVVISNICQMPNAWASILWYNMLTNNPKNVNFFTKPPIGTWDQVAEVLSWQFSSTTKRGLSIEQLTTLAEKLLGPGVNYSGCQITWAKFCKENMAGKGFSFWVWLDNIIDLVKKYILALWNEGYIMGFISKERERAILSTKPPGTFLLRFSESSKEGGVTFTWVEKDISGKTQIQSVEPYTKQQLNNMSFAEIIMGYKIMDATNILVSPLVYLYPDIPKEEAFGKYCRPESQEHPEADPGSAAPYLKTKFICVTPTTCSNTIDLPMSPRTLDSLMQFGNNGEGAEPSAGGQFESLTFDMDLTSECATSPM
Procedure, shortened: (§2)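 BMOL cells in supplemented Williams' E medium were treated 6 h with compound or 0.1% DMSO vehicle. Fixed in 4% PFA, permeabilised with 0.1% Triton X-100, blocked, then incubated 18 h with anti-phospho-p65, -Akt or -STAT3, then secondary antibody 1 h and Hoechst. High-content imaging of per-cell intensity and nuclear:whole-cell ratio. Mean of two experiments, SD.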

[6] = biological target: Signal transducer and activator of transcription 3 (Mus musculus) (UniProt P42227); experiment: Inhibition of STAT3 phosphorylation in mouse BMOL-T cells assessed as change in phosphorylated STAT3 level at 10 uM incubated for 6 hrs by immunofluorescence assay relative to control; assay type: cell-based; parameters: scale not given: the % may be the effect or the level left; procedure, shortened: as §2
[7] = biological target: Transcription factor p65 (Mus musculus) (UniProt Q04207); experiment: Inhibition of NFkB p65 nuclear translocation in mouse BMOL-T cells assessed as change in nuclear p65 level at 10 uM incubated for 6 hrs by immunofluorescent assay relative to control; assay type: subcellular; parameters: scale not given: the % may be the effect or the level left; conditions: Nucleus; procedure, shortened: as §2
Sequence of Transcription factor p65 (Mus musculus) (Q04207 whole entry): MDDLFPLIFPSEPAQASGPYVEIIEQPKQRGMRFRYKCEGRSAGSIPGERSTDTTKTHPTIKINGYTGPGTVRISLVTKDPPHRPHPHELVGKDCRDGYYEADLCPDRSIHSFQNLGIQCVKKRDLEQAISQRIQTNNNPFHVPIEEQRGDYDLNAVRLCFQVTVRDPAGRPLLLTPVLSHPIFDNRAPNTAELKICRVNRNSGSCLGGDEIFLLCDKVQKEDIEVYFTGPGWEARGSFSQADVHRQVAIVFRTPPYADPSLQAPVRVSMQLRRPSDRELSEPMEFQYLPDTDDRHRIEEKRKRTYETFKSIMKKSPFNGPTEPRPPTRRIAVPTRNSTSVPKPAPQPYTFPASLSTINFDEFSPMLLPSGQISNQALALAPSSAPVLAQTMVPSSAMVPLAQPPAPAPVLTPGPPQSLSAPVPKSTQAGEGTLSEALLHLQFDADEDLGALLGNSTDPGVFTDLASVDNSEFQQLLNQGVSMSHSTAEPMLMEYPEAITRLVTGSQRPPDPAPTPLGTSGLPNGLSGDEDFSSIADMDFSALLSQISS

[8] = biological target: T1, Signal transducer and activator of transcription 3 (Mus musculus, UniProt P42227); experiment: Inhibition of STAT3 phosphorylation in mouse BMOL-NT cells assessed as change in phosphorylated STAT3 level at 10 uM incubated for 6 hrs by immunofluorescence assay relative to control; assay type: cell-based; parameters: scale not given: the % may be the effect or the level left; procedure, shortened: as §2
T1 sequence (P42227 whole entry): as the sequence (P42227 whole entry) above

Transcription factor p65 [9] = biological target: T2, Transcription factor p65 (Mus musculus, UniProt Q04207); experiment: Inhibition of NFkB p65 nuclear translocation in mouse BMOL-NT cells assessed as change in nuclear p65 level at 10 uM incubated for 6 hrs by immunofluorescent assay relative to control; assay type: subcellular, Nucleus; parameters: scale not given: the % may be the effect or the level left; procedure, shortened: as §2
T2 sequence (Q04207 whole entry): as the sequence (Q04207 whole entry) above

[10] = Inhibition of Akt phosphorylation in mouse BMOL-NT cells assessed as change in phosphorylated Akt level at 10 uM incubated for 6 hrs by immunofluorescent assay relative to control; assay type: cell-based; parameters: scale not given: the % may be the effect or the level left; procedure, shortened: as §2
BMOL-T [11] = experiment: Inhibition of Akt phosphorylation in mouse BMOL-T cells assessed as change in phosphorylated Akt level at 10 uM incubated for 6 hrs by immunofluorescent assay relative to control; assay type: cell-based; parameters: scale not given: the % may be the effect or the level left; procedure, shortened: as §2
BMOL-T [12] = experiment: Effect on STAT3 expression in mouse BMOL-T cells at 10 uM by AlphaLISA assay; assay type: functional, cell-based
Procedure, shortened: (§3)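 AlphaLISA in BMOL-T cells treated at 10 µM with 0.1% DMSO vehicle as control. Read as normalised fluorescence for total STAT3, or as the ratio of total STAT3 to p-STAT3. n ≥ 3, SEM. Significance by ANOVA with Dunnett's test.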

[13] = Inhibition of Akt phosphorylation in mouse BMOL-NT cells assessed as change in nuclear phosphorylated Akt level at 10 uM incubated for 6 hrs by immunofluorescent assay relative to control; assay type: subcellular, Nucleus; parameters: scale not given: the % may be the effect or the level left; procedure, shortened: as §2
Transcription factor p65 [14] = biological target: T2, Transcription factor p65; experiment: Inhibition of NFkB p65 phosphorylation in mouse BMOL-NT cells assessed as change in phosphorylated p65 level at 10 uM incubated for 6 hrs by immunofluorescent assay relative to control; assay type: cell-based; parameters: scale not given: the % may be the effect or the level left; procedure, shortened: as §2
[15] = biological target: Transcription factor p65 (Mus musculus) (UniProt Q04207); experiment: Inhibition of NFkB p65 phosphorylation in mouse BMOL-T cells assessed as change in phosphorylated p65 level at 10 uM incubated for 6 hrs by immunofluorescent assay relative to control; assay type: cell-based; parameters: scale not given: the % may be the effect or the level left; procedure, shortened: as §2
[16] = Antimigratory activity against mouse BMOL-T cells assessed as inhibition of cell migration at 10 uM incubated for 16 hrs by scratch wound healing assay relative to control; assay type: functional
Procedure, shortened: (§4)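 Wound healing in BMOL-T cells plated at 20,000/well in supplemented Williams' E medium and grown 24 h. Wounds made with a Woundmaker, then medium replaced with fresh medium holding compound or 0.1% DMSO vehicle. Live-cell imaging every 2 h over 24 h, read as average wound width (µm). n = 3, SEM.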

BMOL-T [17] = experiment: Inhibition of Akt phosphorylation in mouse BMOL-T cells assessed as change in nuclear phosphorylated Akt level at 10 uM incubated for 6 hrs by immunofluorescent assay relative to control; assay type: subcellular; parameters: scale not given: the % may be the effect or the level left; conditions: Nucleus; procedure, shortened: as §2
[18] = biological target: T1, Signal transducer and activator of transcription 3; experiment: Inhibition of STAT3 phosphorylation in mouse BMOL-NT cells assessed as change in nuclear phosphorylated STAT3 level at 10 uM incubated for 6 hrs by immunofluorescence assay relative to control; assay type: subcellular, Nucleus; parameters: scale not given: the % may be the effect or the level left; procedure, shortened: as §2
[19] = Antiproliferative activity against mouse BMOL-NT cells assessed as cell growth inhibition at 10 uM measured every 4 hrs for 3 days by IncuCyte zoom live cell analysis relative to control; assay type: cell-based; conditions: time 3 day; for Activity: bmol-nt, 72 h, 10 µM
[20] = Selectivity for antiproliferative activity against mouse BMOL-T cells over mouse BMOL-NT cells at 10 uM measured every 4 hrs for 3 days by IncuCyte zoom live cell analysis; conditions: time 3 day
[21] = Antiproliferative activity against mouse BMOL-NT cells assessed as cell growth inhibition at >10 uM measured every 4 hrs for 3 days by IncuCyte zoom live cell analysis; assay type: cell-based; conditions: 72 h, time 3 day
[22] = Selectivity for antiproliferative activity against mouse BMOL-T cells over mouse BMOL-NT cells at 26 uM measured every 4 hrs for 3 days by IncuCyte zoom live cell analysis; conditions: time 3 day
[23] = as §1; assay type: functional; conditions: 72 h, time 3 day
BMOL-T [24] = experiment: (§5) Antiproliferative activity against mouse BMOL-T cells assessed as minimum concentration required for cell growth inhibition measured every 4 hrs for 3 days by IncuCyte zoom live cell analysis; assay type: functional; conditions: time 3.0 day
Procedure, shortened: (§6)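 Dose series for BMOL-T proliferation: cells plated at 1000/well, compound added from 2× solutions (final 0.1% DMSO), imaged every 4 h for 3 days. Doubling time from the log-phase linear part of a log confluence vs time curve, expressed as % change over vehicle. n = 3, SEM.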

[25] = as §5; assay type: functional; conditions: time 3 day; procedure, shortened: as §6
BMOL-T [26] = experiment: Antimigratory activity against mouse BMOL-T cells assessed as inhibition of cell migration at 10 uM incubated for 24 hrs by scratch wound healing assay; assay type: functional, cell-based; procedure, shortened: as §4
[27] = Antiproliferative activity against mouse BMOL-NT cells assessed as change in doubling time at 10 uM measured every 4 hrs for 3 days by IncuCyte zoom live cell analysis relative to control; assay type: cell-based; conditions: 72 h, time 3 day
[28] = biological target: Signal transducer and activator of transcription 3 (Mus musculus) (UniProt P42227); experiment: Inhibition of STAT3 phosphorylation in mouse BMOL-T cells at 10 uM by AlphaLISA assay; assay type: cell-based; procedure, shortened: as §3

Structure (SMILES): CC(C)c1ccc(Nc2cccc3c2C(=O)N(C2CCC(=O)NC2=O)C3=O)cc1 (stereo not drawn)
- Time [1]: 17.3 h
- Time [2]: 16.3 h
- Activity [3]: 19%

Structure (SMILES): O=C1CCC(N2C(=O)c3cccc(Sc4ccc(C(F)(F)F)cn4)c3C2=O)C(=O)N1 (stereo not drawn)
- Activity (BMOL-T [4]): inactive

Structure (SMILES): COc1ccc(Nc2cccc3c2C(=O)N(C2CCC(=O)NC2=O)C3=O)cc1 (stereo not drawn)
- Activity (BMOL-T [4]): Active

- Activity [5]: 3%
- Activity [6]: -4%
- Activity [7]: 7%
- Activity [8]: 2%
- Activity (Transcription factor p65 [9]): -9%
- Activity [10]: 0%
- Activity [13]: -6%
- Activity (Transcription factor p65 [14]): 13%
- Activity [15]: -5%
- Activity (BMOL-T [17]): -16%
- Activity [18]: -3%
Structure (SMILES): Nc1cccc2c1CN(C1CCC(=O)NC1=O)C2=O (stereo not drawn) [LENALIDOMIDE]
- Time [1]: 18 h
- Time [2]: 15 h
- Activity (BMOL-T [11]): -9%
- Activity (BMOL-T [12]): inactive
- inhibition at 10 µM [16]: 20%

Structure (SMILES): COc1ccc(Sc2cccc3c2C(=O)N(C2CCC(=O)NC2=O)C3=O)cc1 (stereo not drawn)
- Activity [19]: Toxic

Structure (SMILES): CN(C)c1ccc(Nc2cccc3c2C(=O)N(C2CCC(=O)NC2=O)C3=O)cc1 (stereo not drawn)
- Activity (BMOL-T [4]): Active

Structure (SMILES): CCCCc1ccc(Nc2cccc3c2C(=O)N(C2CCC(=O)NC2=O)C3=O)cc1 (stereo not drawn)
- inhibition at 72 h, 10 µM ([19]; BMOL-NT cells): ≤ 10%
- Activity (BMOL-T [4]): Active

Structure (SMILES): Cc1ccc(Nc2cccc3c2C(=O)N(C2CCC(=O)NC2=O)C3=O)cc1 (stereo not drawn)
- Activity (BMOL-T [4]): inactive

Structure (SMILES): O=C1CCC(N2C(=O)c3cccc(Sc4ccc5ccccc5n4)c3C2=O)C(=O)N1 (stereo not drawn)
- Activity [19]: Non-Toxic

Structure (SMILES): CC(C)c1ccc(Nc2ccc3c(c2)C(=O)N(C2CCC(=O)NC2=O)C3=O)cc1 (stereo not drawn)
- Time [1]: 17.2 h
- Time [2]: 14.1 h
- Activity [3]: 3%

Structure (SMILES): O=C1CCC(N2C(=O)c3ccc(Nc4ccccc4)cc3C2=O)C(=O)N1 (stereo not drawn)
- Time [1]: 17.4 h
- Time [2]: 14.7 h
- Activity [3]: 4%

Structure (SMILES): O=C1CCC(N2C(=O)c3cccc(Nc4ccccn4)c3C2=O)C(=O)N1 (stereo not drawn)
- Activity [19]: Toxic

Structure (SMILES): Cc1ccc(Sc2cccc3c2C(=O)N(C2CCC(=O)NC2=O)C3=O)cc1 (stereo not drawn)
- Time [1]: 19.3 h

- Activity [5]: -10%
- Activity [6]: -7%
- Activity [7]: -9%
- Activity [8]: -4%
- Activity (Transcription factor p65 [9]): -11%
- Activity [10]: 4%
- Activity [13]: -10%
- Activity (Transcription factor p65 [14]): -1%
- Activity [15]: -7%
- Activity (BMOL-T [17]): 4%
- Activity [18]: -13%
Structure (SMILES): CC(C)(C)c1ccc(Nc2cccc3c2C(=O)N(C2CCC(=O)NC2=O)C3=O)cc1 (stereo not drawn)
- Selectivity ratio [20]: 23
- Activity [21]: Toxic
- Selectivity ratio [22]: 3
- Activity (BMOL-T [11]): 4%
- Activity (BMOL-T [12]): inactive
- inhibition at 10 µM [23]: 31%
- inhibition at 10 µM [16]: 94%
- Activity (BMOL-T [24]): Dose-Dependent Effect
- MAC [25]: 4 µM
- Activity (BMOL-T [26]): Active

Structure (SMILES): O=C1CCC(N2C(=O)c3cccc(Sc4ccccc4)c3C2=O)C(=O)N1 (stereo not drawn)
- Time [1]: 16.8 h
- Time [2]: 13.8 h
- Activity [3]: 2%
- Activity [27]: 1%

Structure (SMILES): Nc1cccc2c1C(=O)N(C1CCC(=O)NC1=O)C2=O (stereo not drawn) [POMALIDOMIDE]
- Time [1]: 18 h
- Time [2]: 15 h

- inhibition [28]: inactive
Structure (SMILES): CN1C(=O)CCC(N2C(=O)c3cccc(Sc4ccc(C(C)(C)C)cc4)c3C2=O)C1=O (stereo not drawn)
- Time [1]: 24 h
- Time [2]: 16.3 h
- Activity [3]: 14%
- Activity (BMOL-T [12]): inactive
- Activity [27]: 26%
